Laboratory results as given in ChEMBL document CHEMBL5058577, “EUbOPEN Chemogenomics Library 2 (Multiplex)” (2022).

System: U2OS
Experiment: Multiplex assay against U2OS
Assay type: toxicity, cell-based
Conditions: human
Procedure, shortened: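 Cells were classed with CellPathfinder machine-learning gating, first as Hoechst high-intensity objects or normal cells, then (normal cells) as healthy, pyknosed or fragmented nuclei, and finally (pyknosed cells) as mitotic or apoptotic. Staining of live cells at seeding used Hoechst33342, BioTracker Green Microtubule Cytoskeleton Dye, MitoTracker Red and Annexin V Alexa Fluor 680, with imaging on a CQ1 microscope at 37°C and 5% CO2 after compound addition. Tubulin, mitochondrial-mass and membrane-permeability phenotypes are per cents of healthy-nucleus cells.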

[1] = 12 h, 1 µM, compound concentration 1 uM, replicate 1
[2] = 12 h, 1 µM, compound concentration 1 uM, replicate 2
[3] = 12 h, 10 µM, compound concentration 10 uM, replicate 1
[4] = 12 h, 10 µM, compound concentration 10 uM, replicate 2
[5] = 24 h, 1 µM, compound concentration 1 uM, replicate 1
[6] = 24 h, 1 µM, compound concentration 1 uM, replicate 2
[7] = 24 h, 10 µM, compound concentration 10 uM, replicate 1
[8] = 24 h, 10 µM, compound concentration 10 uM, replicate 2
[9] = 48 h, 1 µM, compound concentration 1 uM, replicate 1
[10] = 48 h, 1 µM, compound concentration 1 uM, replicate 2
[11] = 48 h, 10 µM, compound concentration 10 uM, replicate 1
[12] = 48 h, 10 µM, compound concentration 10 uM, replicate 2

## O=C1COc2nccc(-c3ccccc3F)c2CN1Cc1cc(C(F)(F)F)cc(C(F)(F)F)c1
[1]
  Population Apoptotic (%): 52%
  Population Fragmented Nuclei (%): 19%
  Population Healthy Nuclei (%): 72%
  Population Hoechst High Intensity Objects (%): 4%
  Population Membrane Permeable-Phenotype (%): 6%
  Population Mitochondria Different-Phenotype (%): 2%
  Population Mitotic Cells (%): 47%
  Population Normal (%): 95%
  Population Pyknosed Nuclei (%): 8%
  Population Tubulin-Different-Phenotype (%): 4%
  Total Cell Count: 252
[2]
  Population Apoptotic (%): 77%
  Population Fragmented Nuclei (%): 23%
  Population Healthy Nuclei (%): 67%
  Population Hoechst High Intensity Objects (%): 2%
  Population Membrane Permeable-Phenotype (%): 15%
  Population Mitochondria Different-Phenotype (%): 9%
  Population Mitotic Cells (%): 22%
  Population Normal (%): 97%
  Population Tubulin-Different-Phenotype (%): 11%
  Total Cell Count: 108
[3]
  Population Apoptotic (%): 70%
  Population Fragmented Nuclei (%): 36%
  Population Healthy Nuclei (%): 47%
  Population Hoechst High Intensity Objects (%): 3%
  Population Membrane Permeable-Phenotype (%): 25%
  Population Mitochondria Different-Phenotype (%): 27%
  Population Mitotic Cells (%): 29%
  Population Normal (%): 96%
  Population Pyknosed Nuclei (%): 16%
  Population Tubulin-Different-Phenotype (%): 25%
  Total Cell Count: 200
[4]
  Population Apoptotic (%): 100%
  Population Fragmented Nuclei (%): 16%
  Population Healthy Nuclei (%): 76%
  Population Hoechst High Intensity Objects (%): 5%
  Population Membrane Permeable-Phenotype (%): 17%
  Population Mitochondria Different-Phenotype (%): 23%
  Population Mitotic Cells (%): 0%
  Population Normal (%): 94%
  Population Pyknosed Nuclei (%): 7%
  Population Tubulin-Different-Phenotype (%): 13%
  Total Cell Count: 112
[5]
  Population Apoptotic (%): 86%
  Population Fragmented Nuclei (%): 17%
  Population Healthy Nuclei (%): 74%
  Population Hoechst High Intensity Objects (%): 3%
  Population Membrane Permeable-Phenotype (%): 8%
  Population Mitochondria Different-Phenotype (%): 3%
  Population Mitotic Cells (%): 13%
  Population Normal (%): 96%
  Population Pyknosed Nuclei (%): 8%
  Population Tubulin-Different-Phenotype (%): 3%
  Total Cell Count: 291
[6]
  Population Apoptotic (%): 83%
  Population Fragmented Nuclei (%): 18%
  Population Healthy Nuclei (%): 76%
  Population Hoechst High Intensity Objects (%): 4%
  Population Membrane Permeable-Phenotype (%): 12%
  Population Mitochondria Different-Phenotype (%): 7%
  Population Mitotic Cells (%): 16%
  Population Normal (%): 95%
  Population Pyknosed Nuclei (%): 5%
  Population Tubulin-Different-Phenotype (%): 5%
  Total Cell Count: 121
[7]
  Population Apoptotic (%): 58%
  Population Fragmented Nuclei (%): 36%
  Population Healthy Nuclei (%): 43%
  Population Hoechst High Intensity Objects (%): 5%
  Population Membrane Permeable-Phenotype (%): 21%
  Population Mitochondria Different-Phenotype (%): 22%
  Population Mitotic Cells (%): 41%
  Population Normal (%): 94%
  Population Pyknosed Nuclei (%): 19%
  Population Tubulin-Different-Phenotype (%): 17%
  Total Cell Count: 210
[8]
  Population Apoptotic (%): 100%
  Population Fragmented Nuclei (%): 21%
  Population Healthy Nuclei (%): 70%
  Population Membrane Permeable-Phenotype (%): 13%
  Population Mitochondria Different-Phenotype (%): 19%
  Population Mitotic Cells (%): 0%
  Population Pyknosed Nuclei (%): 8%
  Population Tubulin-Different-Phenotype (%): 7%
  Total Cell Count: 126
[9]
  Population Apoptotic (%): 84%
  Population Fragmented Nuclei (%): 16%
  Population Healthy Nuclei (%): 74%
  Population Hoechst High Intensity Objects (%): 3%
  Population Membrane Permeable-Phenotype (%): 5%
  Population Mitochondria Different-Phenotype (%): 3%
  Population Mitotic Cells (%): 15%
  Population Normal (%): 96%
  Population Pyknosed Nuclei (%): 9%
  Population Tubulin-Different-Phenotype (%): 3%
  Total Cell Count: 425
[10]
  Population Apoptotic (%): 76%
  Population Fragmented Nuclei (%): 19%
  Population Healthy Nuclei (%): 69%
  Population Membrane Permeable-Phenotype (%): 8%
  Population Mitochondria Different-Phenotype (%): 5%
  Population Mitotic Cells (%): 23%
  Population Pyknosed Nuclei (%): 10%
  Total Cell Count: 166
[11]
  Population Apoptotic (%): 61%
  Population Fragmented Nuclei (%): 35%
  Population Healthy Nuclei (%): 46%
  Population Hoechst High Intensity Objects (%): 4%
  Population Membrane Permeable-Phenotype (%): 20%
  Population Mitochondria Different-Phenotype (%): 17%
  Population Mitotic Cells (%): 38%
  Population Normal (%): 95%
  Population Pyknosed Nuclei (%): 17%
  Population Tubulin-Different-Phenotype (%): 11%
  Total Cell Count: 236
[12]
  Population Apoptotic (%): 85%
  Population Fragmented Nuclei (%): 25%
  Population Healthy Nuclei (%): 60%
  Population Membrane Permeable-Phenotype (%): 12%
  Population Mitochondria Different-Phenotype (%): 12%
  Population Mitotic Cells (%): 14%
  Population Pyknosed Nuclei (%): 14%
  Population Tubulin-Different-Phenotype (%): 3%
  Total Cell Count: 151

## CCCn1c(=O)c2[nH]c(C3CCCC3)nc2n(CCC)c1=O [1,3-DIPROPYL-8-CYCLOPENTYLXANTHINE [DPCPX]]
[1]
  Population Apoptotic (%): 87%
  Population Fragmented Nuclei (%): 25%
  Population Healthy Nuclei (%): 64%
  Population Hoechst High Intensity Objects (%): 1%
  Population Membrane Permeable-Phenotype (%): 1%
  Population Mitochondria Different-Phenotype (%): 3%
  Population Mitotic Cells (%): 12%
  Population Normal (%): 98%
  Population Pyknosed Nuclei (%): 9%
  Population Tubulin-Different-Phenotype (%): 1%
  Total Cell Count: 250
[2]
  Population Apoptotic (%): 93%
  Population Fragmented Nuclei (%): 15%
  Population Healthy Nuclei (%): 72%
  Population Hoechst High Intensity Objects (%): 0%
  Population Membrane Permeable-Phenotype (%): 7%
  Population Mitochondria Different-Phenotype (%): 4%
  Population Mitotic Cells (%): 6%
  Population Normal (%): 100%
  Population Pyknosed Nuclei (%): 12%
  Population Tubulin-Different-Phenotype (%): 5%
  Total Cell Count: 125
[3]
  Population Apoptotic (%): 68%
  Population Fragmented Nuclei (%): 30%
  Population Healthy Nuclei (%): 60%
  Population Hoechst High Intensity Objects (%): 2%
  Population Membrane Permeable-Phenotype (%): 5%
  Population Mitochondria Different-Phenotype (%): 1%
  Population Mitotic Cells (%): 31%
  Population Normal (%): 97%
  Population Pyknosed Nuclei (%): 9%
  Population Tubulin-Different-Phenotype (%): 3%
  Total Cell Count: 206
[4]
  Population Apoptotic (%): 100%
  Population Fragmented Nuclei (%): 21%
  Population Healthy Nuclei (%): 69%
  Population Hoechst High Intensity Objects (%): 3%
  Population Membrane Permeable-Phenotype (%): 6%
  Population Mitochondria Different-Phenotype (%): 9%
  Population Mitotic Cells (%): 0%
  Population Normal (%): 96%
  Population Pyknosed Nuclei (%): 8%
  Total Cell Count: 96
[5]
  Population Apoptotic (%): 83%
  Population Fragmented Nuclei (%): 24%
  Population Healthy Nuclei (%): 68%
  Population Hoechst High Intensity Objects (%): 3%
  Population Membrane Permeable-Phenotype (%): 5%
  Population Mitochondria Different-Phenotype (%): 3%
  Population Mitotic Cells (%): 16%
  Population Normal (%): 96%
  Population Pyknosed Nuclei (%): 7%
  Population Tubulin-Different-Phenotype (%): 4%
  Total Cell Count: 261
[6]
  Population Apoptotic (%): 87%
  Population Fragmented Nuclei (%): 13%
  Population Healthy Nuclei (%): 74%
  Population Hoechst High Intensity Objects (%): 2%
  Population Membrane Permeable-Phenotype (%): 8%
  Population Mitotic Cells (%): 12%
  Population Normal (%): 97%
  Population Pyknosed Nuclei (%): 11%
  Total Cell Count: 138
[7]
  Population Apoptotic (%): 89%
  Population Fragmented Nuclei (%): 27%
  Population Healthy Nuclei (%): 64%
  Population Hoechst High Intensity Objects (%): 2%
  Population Membrane Permeable-Phenotype (%): 7%
  Population Mitochondria Different-Phenotype (%): 0%
  Population Mitotic Cells (%): 10%
  Population Normal (%): 97%
  Population Pyknosed Nuclei (%): 8%
  Population Tubulin-Different-Phenotype (%): 0%
  Total Cell Count: 234
[8]
  Population Apoptotic (%): 100%
  Population Fragmented Nuclei (%): 21%
  Population Healthy Nuclei (%): 71%
  Population Hoechst High Intensity Objects (%): 4%
  Population Membrane Permeable-Phenotype (%): 3%
  Population Mitochondria Different-Phenotype (%): 3%
  Population Mitotic Cells (%): 0%
  Population Normal (%): 95%
  Population Pyknosed Nuclei (%): 6%
  Total Cell Count: 120
[9]
  Population Apoptotic (%): 86%
  Population Fragmented Nuclei (%): 20%
  Population Healthy Nuclei (%): 69%
  Population Hoechst High Intensity Objects (%): 1%
  Population Membrane Permeable-Phenotype (%): 3%
  Population Mitochondria Different-Phenotype (%): 1%
  Population Mitotic Cells (%): 13%
  Population Normal (%): 98%
  Population Pyknosed Nuclei (%): 10%
  Population Tubulin-Different-Phenotype (%): 2%
  Total Cell Count: 364
[10]
  Population Apoptotic (%): 92%
  Population Fragmented Nuclei (%): 17%
  Population Hoechst High Intensity Objects (%): 2%
  Population Membrane Permeable-Phenotype (%): 8%
  Population Mitochondria Different-Phenotype (%): 4%
  Population Mitotic Cells (%): 8%
  Population Normal (%): 97%
  Population Pyknosed Nuclei (%): 13%
  Population Tubulin-Different-Phenotype (%): 3%
  Total Cell Count: 196
[11]
  Population Apoptotic (%): 77%
  Population Fragmented Nuclei (%): 24%
  Population Healthy Nuclei (%): 62%
  Population Hoechst High Intensity Objects (%): 2%
  Population Membrane Permeable-Phenotype (%): 4%
  Population Mitochondria Different-Phenotype (%): 1%
  Population Mitotic Cells (%): 22%
  Population Normal (%): 97%
  Population Pyknosed Nuclei (%): 12%
  Population Tubulin-Different-Phenotype (%): 3%
  Total Cell Count: 322
[12]
  Population Apoptotic (%): 100%
  Population Fragmented Nuclei (%): 19%
  Population Healthy Nuclei (%): 73%
  Population Hoechst High Intensity Objects (%): 3%
  Population Membrane Permeable-Phenotype (%): 5%
  Population Mitochondria Different-Phenotype (%): 3%
  Population Mitotic Cells (%): 0%
  Population Normal (%): 96%
  Population Pyknosed Nuclei (%): 6%
  Population Tubulin-Different-Phenotype (%): 0%
  Total Cell Count: 165
